Test results published in ChEMBL document CHEMBL1135595, “Design, synthesis and biological evaluation of novel N-alkyl- and N-acyl-(7-substituted-2-phenylimidazo[1,2-a][1,3,5]triazin-4-yl)amines (ITAs) as novel A(1) adenosine receptor antagonists” (J Med Chem, 2002).

What was measured:
Adenosine receptor A1 = molecular target: T1, Adenosine receptor A1 (Bos taurus, UniProt P28190); assay: Displacement of [3H]CHA from Adenosine A1 receptor in bovine cortical membranes.; format: cell membranes
T1 sequence (P28190 whole entry): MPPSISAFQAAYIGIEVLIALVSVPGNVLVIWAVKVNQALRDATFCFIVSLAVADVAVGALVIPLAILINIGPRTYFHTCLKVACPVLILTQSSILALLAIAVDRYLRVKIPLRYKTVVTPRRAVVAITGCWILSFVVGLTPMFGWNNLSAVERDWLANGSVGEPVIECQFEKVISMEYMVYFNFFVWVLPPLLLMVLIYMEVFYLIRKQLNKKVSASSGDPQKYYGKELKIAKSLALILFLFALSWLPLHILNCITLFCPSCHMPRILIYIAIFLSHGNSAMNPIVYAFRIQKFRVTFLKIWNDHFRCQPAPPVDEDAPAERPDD
How it was run: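 Compounds were dissolved in DMSO (≤2% in assay) and tested at six or more concentrations. n = 4 independent experiments in triplicate. Ki and IC50 ± SEM came from iterative curve fitting. Protein was measured with BSA as standard after NaOH (0.75 N) solubilization.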

[1] = molecular target: Adenosine receptor A2a (Bos taurus); assay: Displacement of [3H]- CGS-21680 from Adenosine A2a receptor in bovine striatal membranes.

| Compound | Ki (Adenosine receptor A1) [nM] | Ki [1] [nM] |
| --- | --- | --- |
| CC(=O)Nc1nc(-c2ccccc2)nc2nc(-c3ccccc3)cn12 | 23 | 3200 |
| Cc1cn2c(NCC3CCCCC3)nc(-c3ccccc3)nc2n1 | 231 |  |
| Cc1cn2c(NC(=O)C3CCCCC3)nc(-c3ccccc3)nc2n1 | 116 |  |
| CC(=O)Nc1nc(-c2ccccc2)nc2nc(C)cn12 | 855 | > 10000 |
| Cc1cn2c(NC34C[C@H]5C[C@@H](C3)C[C@@H](C4)C5)nc(-c3ccccc3)nc2n1 | 511 | > 10000 |
| CC(C)c1cn2c(NC(=O)C3CCCC3)nc(-c3ccccc3)nc2n1 | 5.8 | > 10000 |
| Cc1cn2c(NC3CCCC3)nc(-c3ccccc3)nc2n1 | 41 | 4100 |
| CC(=O)CNc1nc(-c2ccccc2)nc2nc(C)cn12 | 12 | > 10000 |
| CCC(=O)CNc1nc(-c2ccccc2)nc2nc(C)cn12 | > 10000 | > 10000 |

Next, values leading:

| Ki (Adenosine receptor A1) [nM] | Ki [1] [nM] | Compound |
| --- | --- | --- |
| > 10000 |  | CCc1cn2c(NCC(C)=O)nc(-c3ccccc3)nc2n1 |
| 4.4 |  | Cc1cn2c(NC(=O)C3CCCC3)nc(-c3ccccc3)nc2n1 |
| 2360 |  | CC(=O)CNc1nc(-c2ccccc2)nc2nc(C(C)C)cn12 |
| 3900 |  | Cc1cn2c(NCc3ccccc3)nc(-c3ccccc3)nc2n1 |
| 3.3 |  | CCc1cn2c(NC(=O)C3CCCC3)nc(-c3ccccc3)nc2n1 |
| 332 |  | Cc1cn2c(N)nc(-c3ccccc3)nc2n1 |
| > 10000 |  | CC(=O)CNc1nc(-c2ccccc2)nc2nc(-c3ccccc3)cn12 |
| 17 | 2500 | O=C(Nc1nc(-c2ccccc2)nc2nc(-c3ccccc3)cn12)C1CCCC1 |
| 27.2 |  | Cc1cn2c(NC(=O)c3ccccc3)nc(-c3ccccc3)nc2n1 |
